Laboratory results taken from publication PMC6447837 (Cancer Science, 2019).

Legend:
Lyn = Lyn (Homo sapiens, UniProt P07948); assay: Radiometric kinase IC50 assay; type: biochemical
Fyn = Fyn (Homo sapiens, UniProt P06241); assay: Radiometric kinase IC50 assay; type: biochemical
Capan‐2 = assay: MTT antiviability assay; type: cell-based; details: Homo sapiens, Capan-2, 72 h
HPAC = assay: MTT antiviability assay; type: cell-based; details: Homo sapiens, 72 h
MDA‐MB‐436 = assay: MTT antiviability assay; type: cell-based; details: Homo sapiens, MDA-MB-436, 72 h
MCF‐7 = assay: MTT antiviability assay; type: cell-based; details: Homo sapiens, MCF7, 72 h
A375 = assay: MTT antiviability assay; type: cell-based; details: Homo sapiens, A-375, 72 h
KG‐1a = assay: MTT antiviability assay; type: cell-based; details: Homo sapiens, 72 h
Aspc‐1 cells [1] = assay: Colony formation assay; type: cell-based, human; details: 14 days
How it was run: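 Cells were seeded at 5000-8000 per well and treated with test compound the next day, from DMSO stocks diluted in medium. Medium with vehicle or compound was replaced every 4 days. Cells were then methanol-fixed and crystal violet-stained. Colonies of more than 50 cells were counted under an inverted microscope and expressed as a percentage of colony numbers. Mean of n = 3, with SD.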

Aspc‐1 cells [2] = assay: EdU incorporation; type: cell-based, human; details: 24 hours
How it was run: (§1)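 Cells were seeded overnight at 5000-8000 per well in 96-well plates, then exposed to test compound for 24 h. Cells were then incubated with EdU followed by Hoechst, using a commercial kit per manufacturer's instructions. EdU marks proliferating cells and Hoechst marks nuclei. The read-out was the percentage of EdU-positive cells, as mean of n = 3 with SD.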

Bxpc‐3 cells [3] = assay: EdU incorporation; type: cell-based, human; details: 24 hours
How it was run: as §1

Aspc‐1 cells [4] = assay: Annexin V/PI apoptosis assay; type: cell-based, human; details: 24 hours
How it was run: (§2)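 Cells were treated with a range of concentrations for 24 hours, washed with PBS, then stained with annexin V‑FITC and propidium iodide for 15 minutes in the dark. […] Early (annexin V) and late (PI) apoptotic cells are reported as percentages, mean of n = 3 with SD.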

Bxpc‐3 cells [5] = assay: Annexin V/PI apoptosis assay; type: cell-based, human; details: 24 hours
How it was run: as §2

Src = Src (Homo sapiens, UniProt P12931); type: cell-based; details: 12 hours, western blot
STAT3 = assay: Western blot, STAT3 phosphorylation; type: cell-based, human; details: Aspc‐1 and Bxpc‐3 cells, 12 hours
How it was run: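 Aspc-1 and Bxpc-3 cells were grown overnight in complete medium and treated with test compound for 12 h. Cells were lysed in RIPA buffer and protein was quantified. Lysates were run on SDS-PAGE and transferred to PVDF, then blocked 2 h in TBS-T with 5% non-fat milk. Blots were probed for pAKT Ser473, pERK Thr202/Tyr204, pSTAT3 Tyr705, the matching total proteins and β-actin. Detection was by enhanced chemiluminescence.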

[6] = Body weight during treatment in xenograft models; type: in vivo, NOD‐SCID mice; details: Aspc‐1 and Bxpc‐3 xenograft models; 20 or 40 mg/kg/d p.o., 18 days
How it was run: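 Six‑week‑old female NOD‑SCID mice received 5 × 10⁶–1 × 10⁷ cells s.c. in the right flank and were grouped (6 per group) at about 200 mm³. Test compound in 25% (v/v) PEG400 plus 5% DMSO in deionized water was given by oral gavage once daily for 18 days, alongside vehicle controls. Mean body weight with SD was recorded.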

cleaved caspase‐3 = assay: Immunohistochemistry of xenograft tumor tissues; type: in vivo, NOD‐SCID mice; details: xenograft models; LY‐1816 40 mg/kg/d p.o., gemcitabine 80 mg/kg/wk; IHC
How it was run: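 Aspc‑1 or Bxpc‑3 s.c. tumors in NOD‑SCID mice were dosed p.o. daily from about 200 mm³, with vehicle controls. At study end, tumors were resected. Frozen sections were immunostained and imaged by light microscopy, and cleaved caspase‑3‑positive cells were counted.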

Aspc‐1 cells [7] = assay: Wound healing assay; type: cell-based, human; details: 18 hours
[8] = tested on: Miapaca‐2 metastatic model; assay: Experimental metastasis assay; type: in vivo, NOD‐SCID mice; details: 40 mg/kg/d
How it was run: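 Miapaca‑2 cells (5 × 10⁶) were injected into the tail vein of 5‑ to 6‑week‑old female NOD‑SCID mice. Mice were randomized immediately into 5 groups of 6 and given test compound p.o. at 20 or 40 mg/kg, comparators, or vehicle. […] Kaplan–Meier analysis used a log rank test against control.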

HCC1937 = details: HCC1937, Triple negative breast cancer; mean ± SD; ref Zhang et al (2016) 35; cited from earlier work
BT474 = details: BT474, Breast cancer; ref Zhang et al (2016) 35; cited from earlier work
HepG2 = details: HepG2, Hepatocarcinoma; ref Zhang et al (2016) 35; cited from earlier work
RAMOS = details: Lymphoma, ref Zhang et al (2016) 35; cited from earlier work
MV4‐11 = details: MV4‐11, Leukemia; mean ± SD; ref Zhang et al (2016) 35; cited from earlier work
L929 = details: L929, Mouse fibroblast (normal cell line); ref Zhang et al (2016) 35; cited from earlier work
LO2 = details: LO2, Human hepatic cells (normal cell line); ref Zhang et al (2016) 35; cited from earlier work

Src, sequence (P12931 whole entry): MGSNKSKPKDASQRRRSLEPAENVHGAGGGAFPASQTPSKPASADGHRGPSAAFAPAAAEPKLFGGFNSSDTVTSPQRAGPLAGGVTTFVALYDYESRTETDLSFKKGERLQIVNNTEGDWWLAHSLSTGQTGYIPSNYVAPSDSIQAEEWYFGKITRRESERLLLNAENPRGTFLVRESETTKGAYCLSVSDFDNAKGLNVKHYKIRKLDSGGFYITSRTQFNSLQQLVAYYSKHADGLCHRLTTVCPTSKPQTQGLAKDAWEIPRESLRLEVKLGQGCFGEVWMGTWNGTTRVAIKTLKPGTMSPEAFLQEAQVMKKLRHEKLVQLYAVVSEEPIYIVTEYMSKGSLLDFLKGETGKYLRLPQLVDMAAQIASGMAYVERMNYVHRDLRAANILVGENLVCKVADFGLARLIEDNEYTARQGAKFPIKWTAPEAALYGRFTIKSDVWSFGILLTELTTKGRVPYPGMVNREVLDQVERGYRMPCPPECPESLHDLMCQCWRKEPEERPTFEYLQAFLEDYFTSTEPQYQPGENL
Fyn, sequence (P06241 whole entry): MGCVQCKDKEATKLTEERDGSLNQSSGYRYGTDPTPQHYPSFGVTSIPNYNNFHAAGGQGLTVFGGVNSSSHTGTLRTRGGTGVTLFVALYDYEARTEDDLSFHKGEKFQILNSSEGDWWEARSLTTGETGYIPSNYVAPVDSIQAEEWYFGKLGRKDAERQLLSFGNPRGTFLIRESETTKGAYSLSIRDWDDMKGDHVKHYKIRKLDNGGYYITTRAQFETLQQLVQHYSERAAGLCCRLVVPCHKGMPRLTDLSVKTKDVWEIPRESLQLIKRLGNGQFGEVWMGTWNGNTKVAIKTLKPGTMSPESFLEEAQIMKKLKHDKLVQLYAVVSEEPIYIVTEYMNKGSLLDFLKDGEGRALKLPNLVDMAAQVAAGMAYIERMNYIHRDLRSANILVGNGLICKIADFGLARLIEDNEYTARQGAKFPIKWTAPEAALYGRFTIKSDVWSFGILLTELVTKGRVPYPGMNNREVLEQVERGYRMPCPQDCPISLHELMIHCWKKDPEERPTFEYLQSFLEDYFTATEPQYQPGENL
Lyn, sequence (P07948 whole entry): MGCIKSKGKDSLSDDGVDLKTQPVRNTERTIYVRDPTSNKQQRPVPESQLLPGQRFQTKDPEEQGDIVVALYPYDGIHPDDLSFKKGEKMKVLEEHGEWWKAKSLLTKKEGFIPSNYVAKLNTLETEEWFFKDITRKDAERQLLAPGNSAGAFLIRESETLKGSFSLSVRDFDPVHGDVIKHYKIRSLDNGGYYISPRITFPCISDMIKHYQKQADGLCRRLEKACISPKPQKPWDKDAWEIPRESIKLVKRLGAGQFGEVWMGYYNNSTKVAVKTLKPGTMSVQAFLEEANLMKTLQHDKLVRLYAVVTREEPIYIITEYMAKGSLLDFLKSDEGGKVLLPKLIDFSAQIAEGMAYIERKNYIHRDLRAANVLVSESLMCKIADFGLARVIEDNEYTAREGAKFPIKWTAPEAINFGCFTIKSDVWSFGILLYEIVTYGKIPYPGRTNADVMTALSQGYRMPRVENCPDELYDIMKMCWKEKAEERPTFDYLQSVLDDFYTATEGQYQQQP

What does the source list for `Cc1ccc(NC(=O)c2ccc(C)c(C(F)(F)F)c2)cc1C#Cc1nn(C2CCC(O)CC2)c2ncnc(N)c12` (stereo not drawn) [LY‐1816, N‐(3‐((4‐amino‐1‐(4‐hydroxycyclohexyl)‐1H‐pyrazolo[3,4‐d]pyrimidin‐3‐yl)ethynyl)‐4‐methylphenyl)‐4‐methyl‐3‐(trifluoromethyl)benzamide]?
IC50 (Lyn): 4 nM; IC50 (Fyn): 6 nM; IC50 (Capan‐2): 97 ± 14 nM; IC50 (HPAC): 45 ± 4 nM; IC50 (MDA‐MB‐436): > 10000 nM; IC50 (MCF‐7): > 10000 nM; IC50 (A375): 134 ± 2 nM; IC50 (KG‐1a): > 10000 nM; colony growth (Aspc‐1 cells [1]): significantly inhibited the colony growth; DNA replication (EdU) (Aspc‐1 cells [2]): dose‐dependently suppress the DNA replication; DNA replication (EdU) (Bxpc‐3 cells [3]): dose‐dependently suppress the DNA replication; apoptosis (annexin V and PI‐positive populations) (Aspc‐1 cells [4]): significantly increased the annexin V and PI‐positive populations; apoptosis (annexin V and PI‐positive populations) (Bxpc‐3 cells [5]): significantly increased the annexin V and PI‐positive populations; phosphorylation of Src (Src; 10 PDAC cell lines): potently inhibited the phosphorylation of Src; Src phosphorylation (Src; HT29 and HCT116 cells): relatively weak potency; phosphorylation of STAT3 (STAT3): significantly inhibit STAT3 phosphorylation; body weight [6]: no significant decrease in body weight; cleaved caspase‐3 stain in tumor tissues (cleaved caspase‐3): considerable ability to induce apoptosis; cell migration (Aspc‐1 cells [7]): dose‐dependently reduced cell migration; mice alive at day 105 [8]: 33%; IC50 (HCC1937): 455 ± 87 nM; IC50 (BT474): > 10000 nM; IC50 (HepG2): > 10000 nM; IC50 (RAMOS): ~10000 nM; IC50 (MV4‐11): 138 ± 15 nM; IC50 (L929): > 10000 nM; IC50 (LO2): > 10000 nM
